Assay results reported in ChEMBL document CHEMBL4732157, “A theranostic probe of indoleamine 2,3-dioxygenase 1 (IDO1) for small molecule cancer immunotherapy” (Eur J Med Chem, 2021).
Active and inactive are the calls of the source. No cut-off for these calls is given here.

Legend:
Aspergillus oryzae = assay: Binding affinity to oryzae beta-galactosidase assessed as change in fluorescence intensity at 10 uM measured after 60 mins by fluorescence assay
Method in brief: (§1)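 Selectivity panel: probe was incubated with each enzyme or biomolecule in 10 mM PBS, pH 7.4, containing 1% DMSO, for 60 min at room temperature. Fluorescence intensity was read at 532 nm with excitation at 465 nm.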

[1] = target: T1, Indoleamine 2,3-dioxygenase 1 (Homo sapiens, UniProt P14902); assay: Binding affinity to IDO1 in IFNgamma-stimulated human HeLa cells at 3.5 nM measured after 5 mins in presence of IDO1 inhibitor epacadostat by Hoechst staining based confocal fluorescence imaging analysis
Method in brief: (§2)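 Living HeLa cells, either unstimulated or stimulated with IFN-γ (50 ng/mL, 12 h), were stained with Hoechst for 20 min and then with probe for 5 min before confocal imaging in the green channel.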
Target sequence in this assay (P14902 whole entry, looked up): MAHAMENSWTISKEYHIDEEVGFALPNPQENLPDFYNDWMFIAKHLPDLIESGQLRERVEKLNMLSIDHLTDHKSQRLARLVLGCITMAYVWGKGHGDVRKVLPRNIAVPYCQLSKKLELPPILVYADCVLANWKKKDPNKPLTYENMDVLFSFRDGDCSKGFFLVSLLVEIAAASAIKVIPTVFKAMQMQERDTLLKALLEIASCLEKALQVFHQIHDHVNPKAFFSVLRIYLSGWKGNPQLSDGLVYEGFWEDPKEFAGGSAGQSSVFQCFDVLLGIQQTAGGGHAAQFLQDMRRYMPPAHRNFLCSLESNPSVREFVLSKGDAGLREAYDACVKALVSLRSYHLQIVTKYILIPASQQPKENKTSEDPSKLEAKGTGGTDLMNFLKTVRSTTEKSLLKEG

Trypsin (Homo sapiens) = Trypsin (Homo sapiens) (UniProt P07477+P07478+P35030); assay: Binding affinity to trypsin (unknown origin) assessed as change in fluorescence intensity at 10 uM measured after 60 mins by fluorescence assay; type: protein assay; method in brief: as §1
Albumin [2] = target: Albumin (Bos taurus, UniProt P02769); assay: Binding affinity to bovine serum albumin assessed as change in fluorescence intensity at 10 uM measured after 60 mins by fluorescence assay; type: ADME; conditions: cattle, isolated protein, 1 h; method in brief: as §1
Chain of Albumin (Bos taurus, UniProt P02769) (P02769 whole entry): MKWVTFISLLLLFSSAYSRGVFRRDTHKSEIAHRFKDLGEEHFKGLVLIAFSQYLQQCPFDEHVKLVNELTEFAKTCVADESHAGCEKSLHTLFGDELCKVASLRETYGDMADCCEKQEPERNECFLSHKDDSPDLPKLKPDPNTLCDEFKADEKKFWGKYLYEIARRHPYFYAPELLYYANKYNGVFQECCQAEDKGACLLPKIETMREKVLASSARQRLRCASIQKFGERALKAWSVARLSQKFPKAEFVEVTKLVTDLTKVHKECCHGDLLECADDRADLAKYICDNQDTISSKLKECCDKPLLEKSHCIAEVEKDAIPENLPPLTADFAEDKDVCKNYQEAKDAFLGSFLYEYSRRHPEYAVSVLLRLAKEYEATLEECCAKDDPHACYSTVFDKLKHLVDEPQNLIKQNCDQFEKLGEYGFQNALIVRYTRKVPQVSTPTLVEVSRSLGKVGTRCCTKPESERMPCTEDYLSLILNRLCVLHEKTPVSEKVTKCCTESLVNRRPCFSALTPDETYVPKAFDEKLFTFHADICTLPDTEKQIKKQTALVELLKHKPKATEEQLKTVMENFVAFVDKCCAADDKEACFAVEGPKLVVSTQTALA

[3] = target: T1, Indoleamine 2,3-dioxygenase 1; assay: Inhibition of IDO1 in IFNgamma-stimulated human HeLa cells using tryptophan as substrate measured after 48 hrs
Target sequence in this assay (P14902 whole entry): as the sequence (P14902 whole entry, looked up) above

Escherichia coli = assay: Binding affinity to Escherichia coli beta-galactosidase assessed as change in fluorescence intensity at 10 uM measured after 60 mins by fluorescence assay; method in brief: as §1
[4] = target: T1, Indoleamine 2,3-dioxygenase 1; assay: Binding affinity to recombinant human IDO1 expressed in Escherichia coli BL21 (DE3) assessed as increase in fluorescence intensity at 10 uM measured after 60 mins by fluorescence assay relative to control
Method in brief: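 Human IDO1 was expressed in E. coli BL21(DE3), induced with 0.4 mM IPTG at OD600 0.6 for 18 h at 18 °C, then purified on Ni column (0–250 mM imidazole gradient) and gel filtration. Probe was titrated with increasing IDO1 in 10 mM PBS, pH 7.4, 1% DMSO, for 60 min at room temperature. Fluorescence: excitation 465 nm, emission 532 nm. Detection limit was taken at signal-to-noise ratio 3.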
Target sequence in this assay (P14902 whole entry, looked up): as above

[5] = Binding affinity to GSH assessed as change in fluorescence intensity at 10 uM measured after 60 mins by fluorescence assay; method in brief: as §1
Bos taurus = species on record: Bos taurus; assay: Binding affinity to bovine hemoglobin assessed as change in fluorescence intensity at 10 uM measured after 60 mins by fluorescence assay; method in brief: as §1
[6] = Drug uptake in human HeLa cells at 3.5 nM measured after 5 mins by Hoechst staining based confocal fluorescence imaging analysis; type: ADME, cell-based; conditions: 0.0035 µM; method in brief: as §2
Albumin [7] = target: Albumin (Homo sapiens, UniProt P02768); assay: Binding affinity to human serum albumin assessed as change in fluorescence intensity at 10 uM measured after 60 mins by fluorescence assay; type: ADME; conditions: isolated protein, 1 h; method in brief: as §1
Chain of Albumin (Homo sapiens, UniProt P02768) (P02768 whole entry): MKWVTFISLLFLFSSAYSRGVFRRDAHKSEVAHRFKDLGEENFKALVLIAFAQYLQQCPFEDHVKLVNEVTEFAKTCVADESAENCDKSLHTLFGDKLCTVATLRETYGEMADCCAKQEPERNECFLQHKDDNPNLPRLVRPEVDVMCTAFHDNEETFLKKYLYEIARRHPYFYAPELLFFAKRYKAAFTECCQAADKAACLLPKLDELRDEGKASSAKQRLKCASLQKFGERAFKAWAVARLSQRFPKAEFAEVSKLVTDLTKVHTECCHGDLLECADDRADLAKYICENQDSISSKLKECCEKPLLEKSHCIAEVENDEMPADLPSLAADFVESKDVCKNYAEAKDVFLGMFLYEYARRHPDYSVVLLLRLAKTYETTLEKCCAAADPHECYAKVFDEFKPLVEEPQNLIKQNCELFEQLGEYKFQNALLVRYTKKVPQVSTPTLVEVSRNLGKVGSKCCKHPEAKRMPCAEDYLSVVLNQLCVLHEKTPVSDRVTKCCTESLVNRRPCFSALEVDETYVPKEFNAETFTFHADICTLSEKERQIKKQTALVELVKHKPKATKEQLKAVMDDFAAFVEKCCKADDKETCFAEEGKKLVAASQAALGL

[8] = target: T1, Indoleamine 2,3-dioxygenase 1; assay: Binding affinity to IDO1 in IFNgamma-stimulated human HeLa cells at 3.5 nM measured after 5 mins by Hoechst staining based confocal fluorescence imaging analysis; method in brief: as §2
Target sequence in this assay (P14902 whole entry, looked up): as the sequence (P14902 whole entry, looked up) above

HeLa = assay: Cytotoxicity against human HeLa cells assessed as reduction in cell viability measured after 72 hrs by CCK8 assay; type: cell-based
Method in brief: (§3)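 Log-phase HeLa or CT26 cells were seeded at 6 × 10³ per well and grown 24 h at 37 °C, 5% CO₂. Cells were treated with a concentration series in triplicate for 72 h. Medium was then replaced with medium containing 10% CCK8 and incubated a further 40 min.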

[9] = target: T1, Indoleamine 2,3-dioxygenase 1; assay: Inhibition of recombinant human IDO1 expressed in Escherichia coli BL21 (DE3) using tryptophan as substrate
Target sequence in this assay (P14902 whole entry): as the sequence (P14902 whole entry, looked up) above

Homo sapiens = species on record: Homo sapiens; assay: Binding affinity to chymotrypsin (unknown origin) assessed as change in fluorescence intensity at 10 uM measured after 60 mins by fluorescence assay; method in brief: as §1
CT26 [10] = assay: Cytotoxicity against mouse CT26 cells assessed as reduction in cell viability measured after 72 hrs by CCK8 assay; type: cell-based; conditions: CT26, 72 h; method in brief: as §3
CT26 [11] = assay: Antitumor activity against mouse CT26 cells implanted in BALB/c mouse assessed as tumor growth inhibition at 100 mg/kg, po administered daily for 12 days relative to control; type: functional; conditions: 288 h, time 12 day, read-out: TGI
Method in brief: (§4)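 Female Balb/c mice, 4–5 weeks old, were inoculated subcutaneously in the right forelimb with 5 × 10⁵ log-phase CT26 cells in RPMI. Once tumors reached about 50 mm³, mice were randomized (n = 5 per group) and dosed orally at 100 mg/kg daily. Tumor length, width and body weight were recorded every other day, with V = ½ab². Mice were sacrificed when control tumors approached 2000 mm³. TGI = (Vcontrol − Vcompound)/Vcontrol at the last day. Data are mean ± SEM; Student's t-test.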

[12] = Toxicity in BALB/c mouse implanted with mouse CT26 cells assessed as loss of body weight at 100 mg/kg, po administered daily for 12 days measured every other day during compound dosing; type: organism-based; conditions: in vivo, 288 h, time 12 day; method in brief: as §4
[13] = Drug uptake in human HeLa cells at 5 nM measured after 5 mins by Hoechst staining based confocal fluorescence imaging analysis; type: ADME, cell-based; conditions: 0.005 µM; method in brief: as §2
[14] = target: T1, Indoleamine 2,3-dioxygenase 1; assay: Binding affinity to IDO1 in IFNgamma-stimulated human HeLa cells at 5 nM measured after 5 mins in presence of IDO1 inhibitor epacadostat by Hoechst staining based confocal fluorescence imaging analysis; method in brief: as §2
Target sequence in this assay (P14902 whole entry, looked up): as above

[15] = target: T1, Indoleamine 2,3-dioxygenase 1; assay: Binding affinity to IDO1 in IFNgamma-stimulated human HeLa cells at 5 nM measured after 5 mins by Hoechst staining based confocal fluorescence imaging analysis; method in brief: as §2
Target sequence in this assay (P14902 whole entry, looked up): as above

SMILES | Activity (Aspergillus oryzae) | Activity (Trypsin (Homo sapiens)) | Activity (Albumin [2]) | IC50 [3] [nM] | Activity (Escherichia coli) | Activity [4] | Activity [5] | Activity (Bos taurus) | Activity (Albumin [7]) | IC50 (HeLa) [nM] | IC50 [9] [nM] | Activity (Homo sapiens) | IC50 (CT26 [10]) [nM] | inhibition in vivo at 100 mg/kg (CT26 [11]) [%] | Activity [15] | also measured
O=[N+]([O-])c1ccc(NCCNc2nonc2/C(=N/O)Nc2ccc(F)c(Br)c2)c2nonc12 | inactive | inactive | Not Active | 15 | inactive | Active | inactive | inactive | Not Active | > 100000 | 28 | inactive | > 100000 | – | – | Activity [1]: inactive; Drug uptake [6]: Not Active; Activity [8]: Active
NS(=O)(=O)NCCNc1nonc1/C(=N/O)Nc1ccc(F)c(Br)c1 [EPACADOSTAT] | – | – | – | – | – | – | – | – | – | > 100000 | – | – | > 100000 | 49 | – | –
O=C(CCNc1ccc([N+](=O)[O-])c2nonc12)NCCNc1nonc1/C(=N/O)Nc1ccc(F)c(Br)c1 | inactive | inactive | Not Active | 10 | inactive | – | inactive | inactive | Not Active | > 100000 | 12 | inactive | > 100000 | 46 | Active | Activity [12]: Non-Toxic; fold change (FC) [4]: 5; Drug uptake [13]: Not Active; Activity [14]: inactive
O=C(CNc1ccc([N+](=O)[O-])c2nonc12)NCCNc1nonc1/C(=N/O)Nc1ccc(F)c(Br)c1 | inactive | inactive | Not Active | > 5000 | inactive | inactive | inactive | inactive | Not Active | > 100000 | 1320 | inactive | > 100000 | – | inactive | –
